Experimental data from ChEMBL document CHEMBL1140859, “Design and synthesis of some thiazolyl and thiadiazolyl derivatives of antipyrine as potential non-acidic anti-inflammatory, analgesic and antimicrobial agents” (Bioorg Med Chem, 2009).
Converted amounts (≈) assume the structure as drawn.

Assays:
Rattus norvegicus [1] = test: Antiinflammatory activity against formalin-induced paw edema in anaesthetized Albino rat acute inflammatory model at 20 mg/kg, po dosed 1 hr before formalin challenge assessed after 1 hr; assay type: functional
Summary of the method: (§1)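 Rats in groups of five plus control; test compounds 20 mg/kg po, diclofenac Na 10 mg/kg po, given 1 h before 0.1 mL 2% formalin injected subplantar into left hind paw under light ether anaesthesia. Paw volume by water plethysmometer at 0 and 1, 2, 3, 4 h after formalin; % anti-inflammatory activity versus control; mean ± SE, N = 5.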

Rattus norvegicus [2] = test: Antiinflammatory activity against formalin-induced paw edema in anaesthetized Albino rat acute inflammatory model at 20 mg/kg, po dosed 1 hr before formalin challenge assessed after 2 hrs; assay type: functional; summary of the method: as §1
Rattus norvegicus [3] = test: Antiinflammatory activity against formalin-induced paw edema in anaesthetized Albino rat acute inflammatory model at 20 mg/kg, po dosed 1 hr before formalin challenge assessed after 3 hrs; assay type: functional; summary of the method: as §1
Rattus norvegicus [4] = test: Antiinflammatory activity against formalin-induced paw edema in anaesthetized Albino rat acute inflammatory model at 20 mg/kg, po dosed 1 hr before formalin challenge assessed after 4 hrs; assay type: functional; summary of the method: as §1
Rattus norvegicus [5] = test: Antiinflammatory activity against formalin-induced paw edema in anaesthetized Albino rat sub-acute inflammatory model at 20 mg/kg, po measured on day 1; assay type: functional
Summary of the method: (§2)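 Sub-acute paw edema: test compounds 20 mg/kg po daily for 7 days, diclofenac Na 10 mg/kg po; 0.1 mL 2% formalin injected subplantar into left hind paw under light ether anaesthesia on days 1 and 3, 1 h after dosing. Paw volume measured on day 1 and day 8; % anti-inflammatory activity; N = 5 rats.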

Rattus norvegicus [6] = test: Antiinflammatory activity against formalin-induced paw edema in anaesthetized Albino rat sub-acute inflammatory model at 20 mg/kg, po for 7 days measured on day 8; assay type: functional; summary of the method: as §2
Rattus norvegicus [7] = test: Antiinflammatory activity against turpentine oil-induced granuloma pouch in anaesthetized Albino rat sub-acute inflammatory model at 20 mg/kg, po 1 hr before turpentine oil challenge for 7 days assessed after 8 days; assay type: functional
Summary of the method: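 Dorsal subcutaneous pouch made in ether-anaesthetised rats with 2 mL air, then 0.5 mL turpentine oil. Test compounds 20 mg/kg po, diclofenac Na 10 mg/kg po, started 1 h before turpentine and continued 7 days. Exudate aspirated on day 8 under anaesthesia; volume measured; % inhibition = (Vcontrol − Vtreated)/Vcontrol × 100; N = 5.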

Rattus norvegicus [8] = test: Toxicity in Albino rat assessed as induction of gastric ulceration at 300 mg/kg, po twice a day after 2 hrs; assay type: organism-based, Stomach; set-up: dose 300 mg/kg, route oral; conditions: in vivo
Summary of the method: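 Male albino rats (180–200 g), five per group, fasted 12 h with water ad libitum. Oral dosing at 300 mg/kg; the results text gives two doses at a 2 h interval, while the methods give two equal doses at 0 and 12 h over three days. Controls received 1% gum acacia orally. Rats were killed with ether 6 h after the last dose, and stomachs were inspected grossly for ulceration and hyperemia.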

[9] = Acute toxicity in Albino rat after 24 hrs; assay type: organism-based; conditions: in vivo, read-out: ALD50
Summary of the method: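 Male rats, 180–200 g, groups of five, fasted 24 h before dosing; compounds given orally in graded doses of 0.1–3.0 g/kg; mortality recorded at each dose level after 24 h to estimate approximate acute lethal dose (ALD50).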

Rattus norvegicus [10] = test: Analgesic activity in Albino rat assessed as tail withdrawal response at 20 mg/kg, po after 1 hr; assay type: functional
Summary of the method: (§3)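 Male albino rats, 120–150 g, groups of five plus untreated control; test compounds 20 mg/kg po, diclofenac Na 10 mg/kg po. Tail immersed in 55 °C water; withdrawal reaction time read 1, 2 and 3 h after dosing; percentage increase in reaction time over basal computed; mean ± SE of five animals.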

Rattus norvegicus [11] = test: Analgesic activity in Albino rat assessed as tail withdrawal response at 20 mg/kg, po after 2 hrs; assay type: functional; summary of the method: as §3
Rattus norvegicus [12] = test: Analgesic activity in Albino rat assessed as tail withdrawal response at 20 mg/kg, po after 3 hrs; assay type: functional; summary of the method: as §3
Bacillus subtilis = test: Antimicrobial activity against Bacillus subtilis NRRL B-14819 after 24 hrs by twofold serial dilution method; assay type: functional
Summary of the method: (§4)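 Broth microdilution in Müller–Hinton broth on compounds with agar-diffusion inhibition zones ≥14 mm (disks with 1 mg/mL in DMSO, 37 °C, 24 h, triplicate).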

Micrococcus luteus = test: Antimicrobial activity against Micrococcus luteus ATCC 21881 after 24 hrs by twofold serial dilution method; assay type: functional; conditions: ATCC 21881, 24 h; summary of the method: as §4
Staphylococcus aureus = test: Antimicrobial activity against Staphylococcus aureus ATCC 6538 after 24 hrs by twofold serial dilution method; assay type: functional; conditions: ATCC 6538, 24 h; summary of the method: as §4
Escherichia coli = test: Antimicrobial activity against Escherichia coli ATCC 25922 after 24 hrs by twofold serial dilution method; assay type: functional; conditions: ATCC 25922, 24 h; summary of the method: as §4
Pseudomonas aeruginosa = test: Antimicrobial activity against Pseudomonas aeruginosa ATCC 27853 after 24 hrs by twofold serial dilution method; assay type: functional; conditions: ATCC 27853, 24 h; summary of the method: as §4
Klebsiella pneumoniae = test: Antimicrobial activity against Klebsiella pneumoniae clinical isolate after 24 hrs by twofold serial dilution method; assay type: functional; summary of the method: as §4

Row | Structure (SMILES) | Activity (Rattus norvegicus [1]) [%] | Activity (Rattus norvegicus [2]) [%] | Activity (Rattus norvegicus [3]) [%] | Activity (Rattus norvegicus [4]) [%] | Activity (Rattus norvegicus [5]) [%] | Activity (Rattus norvegicus [6]) [%] | Activity (Rattus norvegicus [7]) [%] | Activity (Rattus norvegicus [8]) | LD50 at 24 h [9] [mg/kg] | Activity (Rattus norvegicus [10]) [%] | Activity (Rattus norvegicus [11]) [%] | Activity (Rattus norvegicus [12]) [%] | MIC (Bacillus subtilis) [µg/mL] | MIC (Micrococcus luteus) [µg/mL] | MIC (Staphylococcus aureus) [µg/mL] | MIC (Escherichia coli) [µg/mL] | MIC (Pseudomonas aeruginosa) [µg/mL] | MIC (Klebsiella pneumoniae) [µg/mL]
1 | Cc1c(NC(=O)C2=C(N)N(c3ccccc3)C(=C(C#N)C#N)S2)c(=O)n(-c2ccccc2)n1C | 26 | 40 | 38 | 40 | 40 | 32 | 62 | Non-toxic | > 3000 | 27 | 46 | 72 | 100 (≈ 213 µM) | – | – | – | – | –
2 | Cc1c(NC(=O)CSc2nnc(N)s2)c(=O)n(-c2ccccc2)n1C | 26 | 43 | 49 | 38 | 29 | 39 | 62 | Non-toxic | > 3000 | 42 | 71 | 76 | – | – | – | – | – | –
3 | Cc1nc2c(sc(=S)n2-c2ccc(Cl)cc2)c(=O)n1-c1c(C)n(C)n(-c2ccccc2)c1=O | – | – | – | – | – | – | – | – | – | – | – | – | 100 (≈ 202 µM) | 100 (≈ 202 µM) | – | – | – | –
4 | Cc1c(NC(=O)c2sc(=S)n(-c3ccccc3)c2NC(=S)Nc2ccccc2)c(=O)n(-c2ccccc2)n1C | 30 | 37 | 41 | 40 | 40 | 39 | 65 | Non-toxic | > 3000 | 48 | 70 | 82 | 12.5 (≈ 21.8 µM) | 50 (≈ 87.3 µM) | 50 (≈ 87.3 µM) | 50 (≈ 87.3 µM) | 50 (≈ 87.3 µM) | 50 (≈ 87.3 µM)
5 | Cc1c(NC(=O)CSc2nnc(NC(=S)Nc3ccc(Cl)cc3)s2)c(=O)n(-c2ccccc2)n1C | – | – | – | – | – | – | – | – | – | – | – | – | – | – | 100 (≈ 183 µM) | – | – | –
6 | Cc1c(NC(=O)c2sc(=S)n(-c3ccc(Cl)cc3)c2NC(=S)Nc2ccc(Cl)cc2)c(=O)n(-c2ccccc2)n1C | – | – | – | – | – | – | – | – | – | – | – | – | 100 (≈ 156 µM) | – | – | – | – | –
7 | Cc1c(NC(=O)c2sc(=S)n(-c3ccccc3)c2N)c(=O)n(-c2ccccc2)n1C | 35 | 37 | 41 | 43 | 20 | 34 | 50 | Non-toxic | > 3000 | 19 | 50 | 67 | 100 (≈ 229 µM) | – | – | – | – | –
8 | Cc1c(NC(=O)/C(C#N)=C2\SCC(=O)N2c2ccccc2)c(=O)n(-c2ccccc2)n1C | 13 | 31 | 23 | 19 | 29 | 17 | 53 | Non-toxic | > 3000 | 22 | 20 | 34 | 100 (≈ 224 µM) | 100 (≈ 224 µM) | 50 (≈ 112 µM) | 50 (≈ 112 µM) | 50 (≈ 112 µM) | 50 (≈ 112 µM)
9 | Cc1c(NC(=O)/C(C#N)=C2\SC=C(c3ccc(Br)cc3)N2c2ccccc2)c(=O)n(-c2ccccc2)n1C | – | – | – | – | – | – | – | – | – | – | – | – | 100 (≈ 171 µM) | – | – | – | – | –
10 | Cc1c(NC(=O)c2sc(=S)n(-c3ccc(Cl)cc3)c2N)c(=O)n(-c2ccccc2)n1C | – | – | – | – | – | – | – | – | – | – | – | – | 100 (≈ 212 µM) | 100 (≈ 212 µM) | – | – | – | –
11 | CC(=O)Nc1nnc(SCC(=O)Nc2c(C)n(C)n(-c3ccccc3)c2=O)s1 | 43 | 37 | 46 | 43 | 29 | 39 | 60 | Non-toxic | > 3000 | 30 | 60 | 55 | – | – | 100 (≈ 239 µM) | – | – | –
12 | Cc1c(NC(=O)/C(C#N)=C2\SC=C(c3ccc(Cl)cc3)N2c2ccccc2)c(=O)n(-c2ccccc2)n1C | 39 | 29 | 33 | 43 | 37 | 44 | 58 | Non-toxic | > 3000 | 22 | 43 | 43 | – | – | 100 (≈ 185 µM) | – | – | –
13 | CC1(C)S[C@@H]2[C@H](NC(=O)[C@H](N)c3ccccc3)C(=O)N2[C@H]1C(=O)O.O.O.O [AMPICILLIN TRIHYDRATE] | – | – | – | – | – | – | – | – | – | – | – | – | 12.5 | 12.5 | 6.25 | 6.25 | 12.5 | 12.5
14 | Cc1c(NC(=O)c2sc(=S)n(-c3ccc(Cl)cc3)c2NC(=S)Nc2ccccc2)c(=O)n(-c2ccccc2)n1C | – | – | – | – | – | – | – | – | – | – | – | – | – | – | 100 (≈ 165 µM) | – | – | –
15 | Cc1c(NC(=O)/C(C#N)=C2\SCC(=O)N2c2ccc(Cl)cc2)c(=O)n(-c2ccccc2)n1C | – | – | – | – | – | – | – | – | – | – | – | – | 25 (≈ 52.1 µM) | 12.5 (≈ 26 µM) | 50 (≈ 104 µM) | 25 (≈ 52.1 µM) | 50 (≈ 104 µM) | 100 (≈ 208 µM)
16 | Cc1c(NC(=O)c2sc(=S)n(-c3ccc(Cl)cc3)c2NC(=O)Nc2ccccc2)c(=O)n(-c2ccccc2)n1C | 26 | 37 | 49 | 40 | 31 | 42 | 72 | Non-toxic | > 3000 | 18 | 49 | 44 | 100 (≈ 169 µM) | – | – | – | – | –
17 | Cc1c(NC(=O)/C(C#N)=C2\SC=C(c3ccc(Cl)cc3)N2c2ccc(Cl)cc2)c(=O)n(-c2ccccc2)n1C | 35 | 40 | 41 | 29 | 29 | 39 | 60 | Non-toxic | > 3000 | 34 | 64 | 58 | 100 (≈ 174 µM) | – | – | – | – | –
18 | Cc1c(NC(=O)CSc2nnc(NC(=S)Nc3ccccc3)s2)c(=O)n(-c2ccccc2)n1C | 26 | 31 | 21 | 26 | 23 | 20 | 19 | Non-toxic | > 3000 | 27 | 43 | 46 | – | – | 100 (≈ 195 µM) | – | – | –
19 | CCOC(=O)Nc1nnc(SCC(=O)Nc2c(C)n(C)n(-c3ccccc3)c2=O)s1 | 35 | 17 | 23 | 19 | 29 | 27 | 33 | Non-toxic | > 3000 | 17 | 15 | 28 | 100 (≈ 223 µM) | – | – | – | – | –
20 | Cc1c(NC(=O)c2sc(=S)n(-c3ccccc3)c2NC(=S)Nc2ccc(Cl)cc2)c(=O)n(-c2ccccc2)n1C | – | – | – | – | – | – | – | – | – | – | – | – | 12.5 (≈ 20.6 µM) | – | 25 (≈ 41.2 µM) | 25 (≈ 41.2 µM) | 50 (≈ 82.3 µM) | 50 (≈ 82.3 µM)
